Screening results from PubChem.
Hits are enriched below; roughly 5.8% of the tested compounds scored in any of these assays.
Pyk2 oligo antag: blocks oligomerization of human Pyk2 in cells; Q14289; Q293 cells, Pyk2 FERM NanoBiT luminescence; active compounds read low; 0.83% of 99,000 active; z-score (the deposit names both 25 µM and 10 µM);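 active = Z-score of -3 or lower, scaled per plate to the spread of control and sample wells; inactive = z-score above -3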;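 note: negative z-score means lost luminescence so less FERM oligomerization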
PLK1 kinase inh: blocks human PLK1 kinase activity; 0.53% of 97,000 active; recombinant PLK1 kinase, TR-FRET peptide phosphorylation; AID 619; inhibition, % at 10 µM;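 active = inhibition of 50% or more in the single-concentration screen; inactive = inhibition below 50%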;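 note: 0% = DMSO max control and 100% = H-89 dihydrochloride min control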
Target sequence (P53350 whole entry, looked up): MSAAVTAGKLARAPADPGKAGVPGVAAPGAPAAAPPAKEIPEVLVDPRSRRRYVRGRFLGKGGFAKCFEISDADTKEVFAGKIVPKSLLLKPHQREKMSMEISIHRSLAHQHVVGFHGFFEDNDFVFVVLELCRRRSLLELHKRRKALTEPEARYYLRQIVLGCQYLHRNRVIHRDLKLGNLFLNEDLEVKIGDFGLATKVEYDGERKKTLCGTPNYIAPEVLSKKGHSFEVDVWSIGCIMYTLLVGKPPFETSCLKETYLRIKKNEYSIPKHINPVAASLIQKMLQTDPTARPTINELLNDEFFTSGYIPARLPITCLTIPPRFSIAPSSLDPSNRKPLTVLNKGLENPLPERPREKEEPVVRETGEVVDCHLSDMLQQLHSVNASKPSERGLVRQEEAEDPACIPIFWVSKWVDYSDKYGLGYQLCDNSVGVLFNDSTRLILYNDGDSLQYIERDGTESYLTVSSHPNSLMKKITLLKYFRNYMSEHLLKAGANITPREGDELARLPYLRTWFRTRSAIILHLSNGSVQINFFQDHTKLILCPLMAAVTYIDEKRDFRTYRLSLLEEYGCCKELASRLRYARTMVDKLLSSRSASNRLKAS
Cav3 T inh: blocks human Cav3.2 T-type calcium channel; Cav3.2-expressing cells, Fluo-4 calcium fluorescence FDSS; active compounds read low; B-score at 10 µM; 4% of 100,000 active; AID 449739;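 active = single-dose well whose peak fluorescence ratio is a statistical outlier from its plate by either plate-standardised score or position-corrected B-score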
Plk1 PBD FP: Plk1 (human) PBD binding inhibition; Plk1 PBD phosphopeptide binding, fluorescence polarization; inhibition, %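 (tested at about 20 µM)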; 0.13% of 97,000 active; AID 693; in the data active = inhibition above about 34%, passing the limit was not always enough
Rev-RRE block: inhibitors of HIV-1 Rev-RRE RNA interaction. P05866. Rev peptide-RRE RNA binding, FRET. inhibition, % at 8 µM. 0.79% of 97,000 active. AID 704;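 active = inhibition above the screen-wide mean plus 3 SD, cut at about 35% in these data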;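 note: 0% = median DMSO wells and 100% = median Neomycin B control wells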
Target sequence (P05866 whole entry, looked up): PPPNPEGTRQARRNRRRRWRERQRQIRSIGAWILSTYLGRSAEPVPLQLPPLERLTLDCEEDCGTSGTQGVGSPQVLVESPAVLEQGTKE
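Material: labelled RRE RNA duplex and labelled Rev peptide / Buffer or medium: HEPES pH 7.5 salt buffer with EDTA / Compound dosing: single point, 8 µM final nominal compound concentration / Benchmarks: DMSO low control, neomycin B high control / Timing: 5 min preincubation and 15 min binding, 25 °C / Technique: FRET fluorescence readout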
FAK blocker: FAK (human) kinase inhibition | AID 727 | biochemical FAK kinase activity assay | Q05397 | inhibition, %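 (tested at 7 µM)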 | 0.84% of 97,000 active; in the data active = inhibition above about 19%;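 note: 0% = DMSO and 100% = reference compound high control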
Active calls of the source: *; nt = no result shown; [ ] = another dose, or the depositor's remark.

SMILES | Pyk2 oligo antag | PLK1 kinase inh | Cav3 T inh | Plk1 PBD FP | Rev-RRE block | FAK blocker
CC1CCC(C(=O)NC(C(=O)NCc2cccnc2)C(C)C)CC1 (stereo unspecified) | -0.17 | 4.7 | 0.149 | 18.2 | -0.2 | 1.9
C=CCn1c(SCC(=O)Nc2sccc2C(N)=O)nc2sc(CC)cc2c1=O | -3.45* | -4.7 | 0.0176 | 10.7 | 12.3 | 3.0
CCOC(=O)Cn1c(S(=O)(=O)Cc2ccc(Cl)cc2)nc(-c2ccccc2)c1-c1ccccc1 | -1.96 | -14.9 | -5.61* | -18.5 | 11.4 | -0.7
CCOC(=O)c1ccc(NC(=O)NC2CCN(CC(=O)NCc3ccc4c(c3)OCO4)CC2)cc1 | 0.96 | -3.6 | 1.7 | 15.8 | 3.1 | 8.0
CCN(CC)S(=O)(=O)c1cc(NC(=O)COC(=O)CCc2nc3ccccc3s2)ccc1C | 0.96 | -9.9 | -4.81* | 2.8 | 8.3 | 1.7
CCCOC(=O)NC(CC)COC(=O)Nc1cccc(C)c1C (stereo unspecified) | 0.49 | -5.5 | -1.85 | -9.0 | 2.8 | 2.4
CN1C2C=C3C(C#N)=C(N)C(C#N)(C#N)[C@H](c4c(F)cccc4F)[C@H]3C1CC2 (stereo partly specified) | -0.83 | 19.6 | 0.477 | 8.4 | 6.0 | -3.4
O=C(CSc1nnc(COc2ccc3c(c2)CCCC3)o1)Nc1ccc(F)cc1 | -0.3 | 3.9 | 1.85 | -24.6 | 4.2 | -1.7
COc1ccc(N2CCN(Cc3nc4c(c(=O)[nH]c(=O)n4C)n3CC(C)=O)CC2)cc1 | nt | -3.2 | 1.06 | 1.5 | -0.3 | -4.5
S=C(Nc1ccc2snnc2c1)N1CCN(c2ccccn2)CC1 | 2.34 | -2.3 | 0.68 | 7.6 | -5.5 | 0.2
NC(=S)Nc1cccc2cc3ccccc3cc12 | -1.65 | 1.3 | -0.293 | -12.3 | 101.6*[fluorescence artefact?] | 1.2
CCOc1cccc(SCc2noc(C(=O)NCC3CCCO3)c2C(=O)O)c1 (stereo unspecified) | nt | 0.5 | 0.31 | -5.8 | 4.2 | 9.6
CC1CC(NC(=O)Cc2ccc(Br)cc2)CC(C)(C)C1 (stereo unspecified) | 0.05 | 1.1 | -7.44* | -8.2 | 16.9 | 2.4
CCCCc1cc(=O)oc2cc(OCC(=O)N(CC)CC)ccc12 | -0.44 | -16.5 | 0.746 | -4.0 | 2.3 | -3.5
Cc1cc(Cl)c(S(=O)(=O)N2CCN(c3ccc(F)cc3)CC2)cc1OCC(=O)NC1CCCCC1 | -1.22 | -5.7 | -5.22* | -32.4 | -0.6 | -0.8
COc1cccc(CNC(=O)c2cc3oc4ccccc4c3n2C)c1OC | 0.64 | -7.3 | 0.298 | -10.4 | 2.1 | 3.3
CCc1ccccc1NC(=O)CSc1nnc(-c2ccco2)n1N | -0.37 | -16.4 | 0.0565 | -14.0 | 11.1 | 1.9
O=C(CSc1nnc(CCc2ccccc2)n1-c1ccc(Cl)cc1)NCc1ccccc1 | -0.94 | 2.4 | -5.89* | -12.0 | 6.8 | 1.1
COc1ccc(-n2c(Cc3cccn3C)nnc2SCC(=O)Nc2ccc(C)cc2C)cc1 | nt | nt | -6.28* | nt | nt | nt
CCOC(=O)C1=C(CC)Nc2ccccc2N=C1NC(=O)Nc1ccc(Cl)c(Cl)c1 | -4.11* | -8.5 | -3.82 | -11.6 | 5.2 | 2.3
COc1cc2c(C)nc(C)c(C#N)c2cc1OC | -0.24 | -16.5 | 0.0113 | -0.1 | -1.2 | -0.1
CCC(CC)C(=O)Nc1ccc(Sc2ccc([N+](=O)[O-])cc2)cc1 | -1.47 | -7.3 | -5.12* | 17.7 | 6.5 | 4.3
COc1cccc(-c2nnc(NC(=O)c3ccc(S(=O)(=O)N4CC(C)OC(C)C4)cc3)o2)c1 (stereo unspecified) | -4.13* | 2.5 | nt | 13.3 | 3.1 | 9.1
O=C(Nc1ccc(Cn2cccn2)cc1)c1ccc(COc2cccc(Br)c2)cc1 | 0.74 | -8.3 | -4.71* | -19.2 | 5.1 | 0.3
CCn1c(SCC(=O)N2CCN(c3ccccc3)CC2)nnc1-c1c[nH]c2ccccc12 | nt | -9.2 | -1.84 | 4.0 | 7.4 | 1.6
SMILES | Pyk2 oligo antag | PLK1 kinase inh | Cav3 T inh | Plk1 PBD FP | Rev-RRE block | FAK blocker
CCCCn1c(=O)n(CC(=O)Nc2ccc(OC)c(Cl)c2)c(=O)c2c1nc(CO)n2CCC | -0.62 | -6.0 | -5.51* | -45.4 | 2.9 | -2.8
COc1ccc(OC)c(C2C(C#N)=C(N)Oc3cc(N)ccc32)c1 (stereo unspecified) | -2.29 | nt | -0.869 | nt | nt | nt
CCOC(=O)c1ccc(NC(=O)CN2CCc3ccccc3C2)cc1 | 1.08 | -8.9 | -5.17* | -7.1 | 19.3 | -0.4
CC(=O)c1ccc(OCC(O)CN2CCOCC2)cc1 (stereo unspecified) | nt | 64.9* | 1.24 | -18.8 | 9.0 | 1.6
Cc1ccc(NC(=O)CCSCCC(=O)Nc2ccc(C)c(C)c2)cc1C | -0.03 | -16.3 | -6.78* | -8.8 | -1.7 | -7.7
COc1ccc(C2C=C(c3ccccc3)Nc3nnnn32)cc1 (stereo unspecified) | 0.16 | -8.8 | -0.131 | 20.9 | 13.7 | -1.5
O=C(N/N=C/c1cccc(Oc2ccccc2)c1)c1ccccc1Br | -2.36 | 3.0 | -2.78 | -30.0 | 20.6 | 3.5
CC(=O)N(/N=C1\Sc2ccccc2C1=O)c1ccc(C)cc1C | 0.47 | -6.9 | -1.38 | 58.3 | 15.8 | 4.8
N/C(Cc1cccs1)=N\OC(=O)COc1ccccc1 | -0.17 | -9.3 | -0.0109 | -19.0 | 6.2 | -1.3
O=C(Cn1c(-c2cscn2)nc2ccccc21)Nc1cc(F)ccc1F | -1.62 | -8.5 | -0.0947 | -14.3 | 0.1 | 1.9
Cc1ccc(NC2=CC(=O)C(=O)c3ccccc32)cc1 | -1.91 | -8.3 | 1.34 | 34.1 | 3.7 | 25.7*
COc1ccc(S(=O)(=O)N(C)CC(=O)Nc2ccc3c(c2)OCO3)cc1 | 0.24 | 5.3 | 0.032 | -0.4 | -1.7 | -1.8
O=C(NC1CCCCC1)C(c1ccccc1)N1CCC2(CC1)OCCO2 (stereo unspecified) | 0.44 | nt | 0.7 | nt | nt | nt
O=C(Nc1ccc2c(c1)OCCO2)C1CCN(C(=O)c2ccc(Br)cc2)CC1 | 0.47 | -5.5 | -0.0125 | -13.1 | 7.8 | 4.2
COC(=O)CCC(=O)NC(=S)Nc1cc(Cl)ccc1Cl | 0.1 | -19.2 | -0.108 | 10.6 | -2.4 | -8.8
O=C(Nc1ccccc1)c1ccc(CN2CCC(Cc3ccccc3)CC2)cc1 | 1.27 | -7.0 | -0.257 | 24.1 | 7.0 | 0.1
Cc1ccc(C(C(=O)NCc2ccco2)N(CCc2ccccc2)C(=O)Cn2nnc3ccccc32)o1 (stereo unspecified) | -0.59 | nt | -5.6* | nt | nt | nt
O=C(NCCc1csc(-c2ccc(C(F)(F)F)cc2)n1)c1cccs1 | nt | -32.2 | -6.12* | -4.9 | 10.3 | -1.1
CC(C(=O)Oc1ccc2c(c1)OCO2)N1C(=O)c2ccccc2C1=O (stereo unspecified) | nt | nt | -3.63* | nt | nt | nt
CCOC(=O)c1cc(NC(=O)c2ccc(OC)cc2)c(=O)oc1-c1ccccc1 | -0.45 | -8.4 | -0.732 | 16.3 | 0.8 | -1.6
